In the library only some 5.3% were active in any assay of this set; here they are far more common.
T cruzi inh: T. cruzi replication inhibition. T. cruzi beta-gal in NIH3T3, luminescence, 90 h. inhibition, % (concentration not given with the values). actives 1.4% (n = 300,000). AID 1885;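 active = mean inhibition across valid replicates above about 55%, limit read from the data; inconclusive = mean below that limit but half or more replicates reach it; inactive = mean below it, under half of replicates reach it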;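 note: signal also drops with host cell toxicity which is not excluded here; 0% = plate median of DMSO wells and 100% = zero luminescence signal; higher percent means less beta-gal luminescence so fewer parasites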
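Assay system: NIH/3T3 fibroblasts plus reporter T. cruzi. Amount: NIH/3T3 cells, 5,000 per well. Buffer or medium: DMEM, 2% fetal bovine serum. Doses: compound pinned at 50 nL/well, DMSO. Schedule: ≥90 h infection period, 3 h prior cell attachment. Signal: luminescent β-galactosidase signal after 60 min lysis. Read-out: parasite load inhibition, %.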
Mdm2-MdmX inh: human Mdm2/MdmX binding inhibition; O15151+Q00987; SaOS-2 split-luciferase Mdm2/MdmX complementation, luminescence; inhibition, % at 8 µM; actives 3% (n = 330,000);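 active = inhibition of at least 50% at 8 µM in the primary screen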
Target sequence (O15151 whole entry, looked up): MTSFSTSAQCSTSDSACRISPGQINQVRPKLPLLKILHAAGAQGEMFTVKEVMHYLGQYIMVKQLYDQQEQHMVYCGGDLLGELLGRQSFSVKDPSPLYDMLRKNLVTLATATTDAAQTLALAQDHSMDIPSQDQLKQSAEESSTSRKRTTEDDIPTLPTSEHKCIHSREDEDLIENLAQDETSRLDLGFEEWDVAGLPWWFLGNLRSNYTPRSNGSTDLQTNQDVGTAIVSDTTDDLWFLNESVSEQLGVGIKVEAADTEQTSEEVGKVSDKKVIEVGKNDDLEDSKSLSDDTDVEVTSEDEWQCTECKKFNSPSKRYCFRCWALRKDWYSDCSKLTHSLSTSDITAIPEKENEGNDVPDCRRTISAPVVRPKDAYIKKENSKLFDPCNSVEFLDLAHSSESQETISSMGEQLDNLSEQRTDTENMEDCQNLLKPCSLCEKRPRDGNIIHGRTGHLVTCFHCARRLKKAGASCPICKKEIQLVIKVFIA
Target sequence (Q00987 whole entry, looked up): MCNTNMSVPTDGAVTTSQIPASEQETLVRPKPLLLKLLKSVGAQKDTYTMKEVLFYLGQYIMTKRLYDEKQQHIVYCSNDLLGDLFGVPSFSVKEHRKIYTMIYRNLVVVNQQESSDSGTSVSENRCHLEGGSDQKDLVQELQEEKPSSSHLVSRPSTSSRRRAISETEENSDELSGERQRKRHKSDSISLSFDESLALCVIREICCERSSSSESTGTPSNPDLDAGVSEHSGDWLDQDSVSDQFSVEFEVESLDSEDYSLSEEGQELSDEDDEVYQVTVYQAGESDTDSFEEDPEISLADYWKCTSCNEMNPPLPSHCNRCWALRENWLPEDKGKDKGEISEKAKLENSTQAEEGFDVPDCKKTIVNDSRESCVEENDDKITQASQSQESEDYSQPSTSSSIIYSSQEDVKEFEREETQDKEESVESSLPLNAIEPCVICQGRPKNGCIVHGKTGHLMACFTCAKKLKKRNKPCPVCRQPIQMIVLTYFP
Calb FLC: affects C. albicans growth with fluconazole; actives 0.57% (n = 300,000); growth inhibition, % (test concentration not listed); C. albicans CaCi-2 + fluconazole, Alamar Blue growth, 48 h;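 active = growth inhibition above about 58% in most replicates, limit read from the data, passing the limit was not always enough; inconclusive = exactly half the replicates above a set limit; inactive = most replicates below a set limit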;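 note: all wells also contain fluconazole at 8 µg/ml as a sub-toxic cotreatment; 0% = median of DMSO wells and 100% = median of geldanamycin control wells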
Beta apoptosis: blocks beta cell apoptosis. INS-1E cytokine-induced death, ATP luminescence, 48 h; percent of positive-control rescue, neutral wells zero. protection from apoptosis, % (test concentration not listed). actives 0.8% (n = 300,000);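 active = Every replicate reaches about 75%, or at least half do and their mean reaches it too, limit read from the data; inconclusive = At least half of replicates reach the limit but their mean does not; inactive = Under half of replicates reach the limit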;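 note: 0% = cytokine-treated negative control wells and 100% = positive control rescue; higher means more ATP so stronger rescue from cytokine killing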
NALP3 yeast inh: NALP3 inhibition in yeast. Yeast reconstituted NLRP3/ASC/caspase-1, beta-gal luminescence, 24 h. inhibition, % at 10 µM. actives 0.39% (n = 330,000). AID 2825;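 active = inhibition of 50% or more; inactive = inhibition below 50%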;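 note: plate controls were induced DMSO wells for no effect and uninduced yeast grown without galactose for full effect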
CSC inhib: cancer stem cell inhibition; cancer stem cell-like cells viability, luminescence; inhibition, % at 7.5 µM; actives 1.1% (n = 300,000); AID 2717; in the data active = inhibition above about 75%; inconclusive = no clear call, values can overlap the other calls; tested in HMLE shEcad cells
Mdm2-MdmX conf: confirmation of human Mdm2/MdmX interaction inhibitors. shares compounds with Mdm2-MdmX inh. Mdm2-MdmX binding, luminescent assay. inhibition, % at 8 µM. actives 55% (n = 10,000). AID 489028; in the data active = inhibition above about 40%
Full FLuc ctr: full-length luciferase inhibition in Mdm2/MdmX counter-screen | shares compounds with Mdm2-MdmX inh | SaOS-2 full-length luciferase counterscreen, luminescence | inhibition, % at 8 µM | actives 77% (n = 6,200) | AID 504607;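 active = mean inhibition at 8 µM reaching about 37%, which flags the compound as non-specific, limit read from the data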;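 note: p53-null SaOS-2 cells with luciferase driven by a doxycycline-inducible promoter; compound on cells about two nights before reading with doxycycline added after day one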
Numbers without * were called inactive; ? = inconclusive; . = no result shown; ! = not confirmed by another sample.

SMILES	T cruzi inh	Mdm2-MdmX inh	Calb FLC	Beta apoptosis	NALP3 yeast inh	CSC inhib	Mdm2-MdmX conf	Full FLuc ctr
Cc1cc(C(=O)NN)c(C)o1	-10	-7	13	0	3	3	.	.
O=C1c2cccc3cccc(c23)C(=O)N1CCN1CCN(CC(O)COc2ccc3ccccc3c2)CC1 (centres undefined)	34	67*	20	47	11	104*	27	.
COc1cccc(NCc2ccc([N+](=O)[O-])s2)c1	-16	3	24	-12	18	5	.	.
CCc1ccc(NC(=O)NCC2CCN(c3ccc(OC)cc3)C2)cc1 (centres undefined)	9	-16	4	-4	13	-3	.	.
Cc1ccc(NC(=O)c2ccc([N+](=O)[O-])s2)cc1S(=O)(=O)N1CCOCC1	.	65*	.	-8	15	25	25	.
O/N=C/c1cc(Br)ccc1OCc1ccc(F)cc1	3	-22	-17	-4	-8	14	.	.
CC(=O)c1c(C)[nH]c(C(=O)NC2CCSc3ccccc32)c1C (centres undefined)	-3	56*	22	3	7	-14	33	.
Cc1ccc(Nc2nc(-c3c(C)nc4ncccn34)cs2)cc1	-44	74*	21	9	13	62	84*	73*
C#CC[N+]1(CC#Cc2ccccc2)CCCC1	-17	7	-3	-2	15	-1	.	.
CC(C)C[C@H]1CN=C(Nc2ccccc2)N1CC1CCC(C(C)(C)C)CC1 (some centres undefined)	.	100*	.	111*	33	79*	39	21
CC(=O)C1(C)N(O)C(C)(C)C(c2ccco2)=[N+]1[O-] (centres undefined)	-21	12	-3	-12	9	-10	.	.
C/C(=C\c1ccc(C(=O)O)cc1)c1ccc2c(c1)C(C)(C)CCC2(C)C	.	58*	.	-15	20	101*	52*	44*
COCCN(CC(=O)NC1CCCCC1)C(=O)/C=C/C(=O)c1ccc(OC)cc1O	21	.	2	.	.	.	.	.
CCSc1nc2ccccc2n1C(=O)/C=C\c1ccc(OC)c(OC)c1	-20	100*	15	50	3	-66	100*	52*
CCCCCN=C(N)N/N=C/c1c[nH]c2ccc(OC)cc12	36	99*	.	56	9	119*	98*	30
COc1cc(OC)c(OC)cc1/C=C1\CCC/C(=C\c2cc(OC)c(OC)cc2OC)C1=O	59*	67*	9	.	-12	.	43*	82*
COC(=O)c1ccccc1NC(=O)c1cc(-c2cccs2)on1	-10	60*	1	24	-6	3	-8	.
O=c1c(N=Nc2ccc(O)cc2)c(-c2ccccc2)[nH]n1-c1ccc([N+](=O)[O-])cc1	-4	100*	13	-9	19	21	19	.
CC(C)(C)[C@@H]1C=C(C(=O)NCc2ccccc2)O[C@H](OCc2ccc(CO)cc2)C1	18	2	7	8	18	12	.	.
CC1(C)Cc2ccccc2C(/C(=N\Nc2cccc(Cl)c2)C(N)=O)=N1	51	20	27	4	27	44	.	.
CCNC(=S)N1CCN(CCN=CC2=C(O)CC(c3cccs3)CC2=O)CC1 (centres undefined)	-2	4	1	-6	18	-2	.	.
N#Cc1c(N)nc2c(c1-c1ccc3c(c1)OCO3)CCc1ccccc1-2	36	65*	6	13	16	82*	36	92*
O=C(COc1ccc(F)cc1Cl)Nc1nc(-c2ccccn2)cs1	76*	74*	-1	8	45	39	70*	34
COc1ccc(C(=O)[C@H]2[C@H]3C(=O)N(c4ccccc4)C(=O)[C@H]3C3C=CC=NN32)cc1 (some centres undefined)	3	20	-1	.	8	-12	.	.
COc1c(Br)cc([N+](=O)[O-])c(OC)c1C(=O)NC(=O)Nc1cc(Cl)cc(Cl)c1	-25	85*	-1	.	3	.	79*	85*
SMILES	T cruzi inh	Mdm2-MdmX inh	Calb FLC	Beta apoptosis	NALP3 yeast inh	CSC inhib	Mdm2-MdmX conf	Full FLuc ctr
Cc1cccc(COc2coc(CN3CCN(C(=O)c4ccco4)CC3)cc2=O)c1	12	8	-6	.	18	-1	.	.
Cc1nn(Cc2ccc(Cl)c(Cl)c2)c(C)c1NC(=O)c1sc2ccccc2c1Cl	34	53*	3	-3	6	-14	14	.
CCOc1cc(N2CCOCC2)c(OCC)cc1NC(=O)c1nn(CC)c(=O)c2ccccc12	.	86*	.	36	19	.	49*	87*
CNCCCC12CCC(c3ccccc31)c1ccccc12	22	59*!	-2	2	36	-8	33	.
CCN(c1ccccc1)S(=O)(=O)c1ccc(Cl)c(NC(=O)c2ccc(=O)[nH]n2)c1	.	53*	.	-1	9	.	-3	.
COc1cccc(-c2nn(C)c3sc(C(=O)NCc4ccc(C)o4)cc23)c1	23	70*	-2	-19	13	-3	15	.
O=C(O)CCCCCCCCCCCc1ccccc1	-15	20	1	.	9	-10	.	.
O=c1c(-c2ccccc2)c1-c1ccccc1	-9	54*	14	.	20	.	12	.
Cc1ccc2nc(NC(=O)C3CCN(S(=O)(=O)c4cc([N+](=O)[O-])ccc4Cl)CC3)sc2c1	67*	67*	7	4	2	13	67*	47*
CCC(C)C(NC(=O)OC(C)(C)C)C(=O)NC(C(=O)NC(C)C(N)=O)C(C)C (centres undefined)	-5	11	-7	-1	20	-6	.	.
O=C(O)c1cccc2c(/C=N/Nc3ccccn3)c[nH]c12	-9	4	-15	-6	1	-6	.	.
O=C(CCN1C(=O)/C(=C/c2ccc(Cl)cc2)SC1=S)NC1C=CS(=O)(=O)C1 (centres undefined)	-10	59*	4	-2	-2	23	36	.
O=C(O)c1nn(CCOc2c(Cl)cccc2Cl)c(=O)c2ccccc12	-12	69*	10	1	27	12	54*	44*
O=C(NCC12CC3CC(CC(C3)C1)C2)c1nc2ncccn2n1	-13	-18	-4	-5	4	5	.	.
O=C(CCN1C(=O)c2ccccc2C1=O)Nc1ccc(-c2nc3ccccc3s2)cc1	-10	-110	-1	11	15	16	.	.

Bioassay records from PubChem.
